This note sets out measurements from ChEMBL document CHEMBL1143390 (Bioorg Med Chem, 2009).

pEC50, pIC50: −log10 of the molar value.

In data set [1] the test system is PBMC. Kind of data set: Cytotoxicity against human PBM cells after 4 days by MTT assay. Conditions: 96 h.
In data set [2] the test system is Human immunodeficiency virus 1. Put plainly: Antiviral activity against HIV1 LAI infected in PBM cells. The conditions noted are these: Human immunodeficiency virus 1, LAI, PBMC.
A short description of data set [3]: Chemical stability in phosphate buffer assessed as hydrolysis half life at pH 7.4. It is filed as physicochemical. Put shortly: (§1)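 Prodrug, 1 mM in DMSO, diluted into 10 mM phosphate buffer at pH 2.0 or 7.4, ionic strength 0.1 set with NaCl, final 5% DMSO. Held at 37 ± 0.5 °C in screw-capped vials. Samples drawn over time, filtered and analysed by HPLC. Half-life from linear regression of a pseudo-first-order plot.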

The subject of data set [4] is CCRF-CEM. Put plainly: Cytotoxicity against human CEM cells after 3 days by MTT assay. The class given is cell-based. Conditions: 72 h. Summed up:
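CEM T-lymphoblastoid cells in log phase, seeded at 2.5×10^3 cells/well with 10-fold serial dilutions of drug. Incubated 3 days at 37 °C in humidified 5% CO2-air. MTT dye added overnight, then solubilization for 5 h and read at 570 nm. IC50 from the concentration-response curve by the median effect method.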

Data set [5] can be described thus: Chemical stability in phosphate buffer assessed as hydrolysis half life at pH 2.0. It is filed as physicochemical. Summed up:
as §1

Data set [6] concerns Vero. Kind of data set: Cytotoxicity against african green monkey Vero cells after 2 days by MTT assay. Conditions: Chlorocebus sabaeus, 48 h.
Data set [7] in a line: Chemical stability in Tris-HCl buffer assessed as hydrolysis half life at pH 8 in presence of porcine esterase. The class given is physicochemical. The conditions noted are these: pig, isolated protein. Put shortly:
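Prodrug at 1.4 mM final in pH 8.0 Tris-HCl with 5% DMSO and 20 μg/mL porcine esterase, incubated at 37 ± 0.5 °C. Aliquots quenched in ice-cold methanol/acetonitrile 1/1, filtered and analysed by HPLC. Enzyme activity checked with ethyl butyrate substrate.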

In data set [1], `Cc1cn([C@H]2C[C@H](N=[N+]=[N-])[C@@H](CO)O2)c(=O)[nH]c1=O` [ZIDOVUDINE] gave a pIC50 below 4.00. The EC90 in data set [2] turned out to be 0.04 µM.

Consider `Cc1cn([C@H]2CO[C@@H](COC(=O)C(C)(C)N)O2)c(=O)[nH]c1=O.Cl`, for which the t1/2 is 31.17 h in data set [3], 15.3 h in data set [5] and 0.223 h in data set [7]. Further, the pIC50 in data set [4], in data set [1] and in data set [6] was below 4.00 each time. Moreover, the pEC50 in data set [2] was 5.66. The same compound showed an EC90 in data set [2] of 7.6 µM.

In the case of `CCCCC(=O)OC[C@@H]1OC[C@H](n2cc(C)c(=O)[nH]c2=O)O1`, the t1/2 was 53 h in data set [3], 26.67 h in data set [5] and 0.308 h in data set [7]. Also, the results for the negative-log IC50 (pIC50) in data set [4], in data set [1] and in data set [6] were below 4.00, below 4.00 and 4.31, respectively. Moreover, the pEC50 in data set [2] is 6.40. For the same compound, it took 2.5 µM to reach the 90% level in data set [2] (EC90).

Consider `Cc1cn([C@H]2CO[C@@H](COC(=O)[C@@H](N)Cc3c[nH]c4ccccc34)O2)c(=O)[nH]c1=O.Cl`, for which the results for the t1/2 in data set [3], in data set [5] and in data set [7] were 7 h, 5.33 h and 0.297 h, respectively. Besides, the pIC50 in data set [4], in data set [1] and in data set [6] was below 4.00 each time. This compound had a pEC50 in data set [2] of 5.77. The compound further returned an EC90 in data set [2] of 8 µM.

With `Cc1cn([C@H]2CO[C@@H](COC(=O)[C@@H]3CCCN3)O2)c(=O)[nH]c1=O.Cl`, the t1/2 was found to be 6.33 h in data set [3], 3.83 h in data set [5] and 0.227 h in data set [7]. Further, the pIC50 in data set [4], in data set [1] and in data set [6] was below 4.00 each time. In addition, the pEC50 in data set [2] was 5.85. This compound also showed an EC90 in data set [2] of 7.3 µM.

For the compound `CCCCCCCCCCCC(=O)OC[C@@H]1OC[C@H](n2cc(C)c(=O)[nH]c2=O)O1`, the pIC50 in data set [4], in data set [1] and in data set [6] was below 4.00 in each case. In data set [2], the pEC50 is 6.40. Moreover, in data set [2], the EC90 turned out to be 3.2 µM. Also, the t1/2 in data set [7] turned out to be 0.683 h.

On to `Cc1cn([C@H]2CO[C@@H](COC(=O)[C@@H](N)C(C)C)O2)c(=O)[nH]c1=O.Cl`, for which the t1/2 in data set [3] is 36.67 h; in data set [5], 16 h; in data set [7] it was 0.315 h. The pIC50 in data set [4], in data set [1] and in data set [6] was below 4.00 throughout. In data set [2], the pEC50 is 6.25. For the same compound, in data set [2], the EC90 is 4.9 µM.

Turning to `Cc1cn([C@H]2CO[C@@H](COC(=O)C(C)(C)C)O2)c(=O)[nH]c1=O`, the t1/2 in data set [3] was 46.33 h; in data set [5], 21.67 h; in data set [7] it was 0.283 h. Further, the pIC50 in data set [4] was below 4.00; in data set [1], below 4.00; in data set [6] it was 4.74. Besides, in data set [2], the pEC50 is 5.89. In addition, the EC90 in data set [2] turned out to be 14.5 µM.

`CC[C@H](C)[C@H](N)C(=O)OC[C@@H]1OC[C@H](n2cc(C)c(=O)[nH]c2=O)O1.Cl`: the t1/2 amounted to 34 h in data set [3], 13.3 h in data set [5] and 0.292 h in data set [7]. Besides, the pIC50 in data set [4], in data set [1] and in data set [6] was below 4.00 in each case. For the same compound, the negative logarithm of the EC50 (pEC50) in data set [2] is 5.52. This compound came in with an EC90 in data set [2] of 9.9 µM.

With `CCCCCCCCCCCCCCCC(=O)OC[C@@H]1OC[C@H](n2cc(C)c(=O)[nH]c2=O)O1`, the pIC50 in data set [4] was below 4.00; in data set [1], below 4.00; in data set [6], 4.04. Also, in data set [2], the pEC50 was 4.63. Besides, the EC90 in data set [2] is above 100 µM. Also, the t1/2 in data set [7] was found to be 0.8 h.

Take `Cc1cn([C@H]2CO[C@@H](COC(=O)[C@@H](N)CCC(=O)O)O2)c(=O)[nH]c1=O.Cl`: the t1/2 in data set [3] is 4 h; in data set [5], 3.17 h; in data set [7] it was 0.223 h. Moreover, the pIC50 in data set [4], in data set [1] and in data set [6] was below 4.00 throughout. Further, the pEC50 in data set [2] is 6.05. It took 6.3 µM to reach the 90% level in data set [2] (EC90).

With `Cc1cn([C@H]2CO[C@@H](COC(=O)C3CCCCC3)O2)c(=O)[nH]c1=O`, the figures for the t1/2 in data set [3], in data set [5] and in data set [7] were 53.33 h, 30.83 h and 0.322 h, respectively. In addition, the pIC50 in data set [4], in data set [1] and in data set [6] was below 4.00 in each case. In data set [2], this compound showed a pEC50 of 5.89. The compound also returned an EC90 in data set [2] of 3.9 µM.

`Cc1cn([C@H]2CO[C@@H](COC(=O)[C@H](N)Cc3ccccc3)O2)c(=O)[nH]c1=O.Cl`: the t1/2 in data set [3] was determined as 15.7 h; in data set [5], 7.17 h; in data set [7], 0.26 h. For the same compound, the pIC50 in data set [4], in data set [1] and in data set [6] was below 4.00 in each case. Further, the pEC50 in data set [2] was 6.00. In addition, in data set [2], the EC90 came out at 5.2 µM.

As for `Cc1cn([C@H]2CO[C@@H](COC(=O)[C@@H](N)CC(C)C)O2)c(=O)[nH]c1=O.Cl`, the t1/2 in data set [3] is 35.83 h; in data set [5], 14.5 h; in data set [7], 0.298 h. For the same compound, the pIC50 in data set [4], in data set [1] and in data set [6] was below 4.00 in each case. In data set [2], this compound showed a pEC50 of 5.48. The same compound came in with an EC90 in data set [2] of 12.4 µM.

In the case of `CC(=O)OC[C@@H]1OC[C@H](n2cc(C)c(=O)[nH]c2=O)O1`, the t1/2 is 44.17 h in data set [3], 26.33 h in data set [5] and 0.272 h in data set [7]. In addition, the figures for the pIC50 in data set [4], in data set [1] and in data set [6] were 4.00, below 4.00 and below 4.00, respectively. Besides, in data set [2], the negative logarithm of the EC50 (pEC50) is 5.54. Also, the concentration for an effect of 90% (EC90) in data set [2] stood at 12.3 µM.

As to `Cc1cn([C@H]2CO[C@@H](COCOC(=O)C(C)(C)C)O2)c(=O)[nH]c1=O`, the pIC50 in data set [4], in data set [1] and in data set [6] was below 4.00 in each case. Also, the pEC50 in data set [2] was 5.85. The compound further displayed an EC90 in data set [2] of 9.7 µM. For the same compound, the t1/2 in data set [7] amounted to 0.293 h.

In the case of `Cc1cn([C@H]2CO[C@@H](COC(=O)[C@H](C)N)O2)c(=O)[nH]c1=O.Cl`, the t1/2 was 26.67 h in data set [3], 14.5 h in data set [5] and 0.232 h in data set [7]. The pIC50 in data set [4], in data set [1] and in data set [6] was below 4.00 in each case. The compound also gave a pEC50 in data set [2] of 6.01. In data set [2], the EC90 is 8.3 µM.

As to `Cc1cn([C@H]2CO[C@@H](COC(=O)CN)O2)c(=O)[nH]c1=O.Cl`, the t1/2 in data set [3] was 22 h; in data set [5], 8.67 h; in data set [7], 0.207 h. For the same compound, the pIC50 in data set [4], in data set [1] and in data set [6] was below 4.00 throughout. The same compound gave a pEC50 in data set [2] of 5.60. The compound further yielded an EC90 in data set [2] of 8.4 µM.

On to `CCCCCCCC(=O)OC[C@@H]1OC[C@H](n2cc(C)c(=O)[nH]c2=O)O1`, for which the t1/2 turned out to be 54.17 h in data set [3], 30 h in data set [5] and 0.483 h in data set [7]. For the same compound, the negative-log IC50 (pIC50) in data set [4], in data set [1] and in data set [6] was below 4.00 each time. Further, in data set [2], the negative-log EC50 (pEC50) was 6.22. In data set [2], the EC90 came to 4.3 µM.

For the compound `Cc1cn([C@H]2CO[C@@H](COC(=O)[C@H](N)C(C)C)O2)c(=O)[nH]c1=O.Cl`, the t1/2 was 30 h in data set [3], 12.2 h in data set [5] and 0.323 h in data set [7]. The pIC50 in data set [4], in data set [1] and in data set [6] was below 4.00 each time. The same compound gave a pEC50 in data set [2] of 6.01. This compound also registered an EC90 in data set [2] of 6.5 µM.

Regarding `Cc1cn([C@H]2CO[C@@H](COC(=O)[C@@H](N)Cc3ccccc3)O2)c(=O)[nH]c1=O.Cl`, the t1/2 was determined as 17.83 h in data set [3], 9.17 h in data set [5] and 0.243 h in data set [7]. The negative-log IC50 (pIC50) in data set [4], in data set [1] and in data set [6] was below 4.00 throughout. The same compound gave a pEC50 in data set [2] of 6.06. The EC90 in data set [2] turned out to be 4.4 µM.

For the compound `Cc1cn([C@H]2CO[C@@H](COC(=O)C3CC3)O2)c(=O)[nH]c1=O`, the t1/2 in data set [3] turned out to be 46.67 h; in data set [5], 20 h; in data set [7], 0.288 h. Further, the pIC50 in data set [4], in data set [1] and in data set [6] was below 4.00 each time. This compound showed a negative-log EC50 (pEC50) in data set [2] of 5.33. The compound also returned an EC90 in data set [2] of 15.1 µM.
